In ChEMBL document CHEMBL1821653, “Alcohol-, diol-, and carbohydrate-substituted indenoisoquinolines as topoisomerase I inhibitors: investigating the relationships involving stereochemistry, hydrogen bonding, and biological activity” (2011):

Tests used:
[1] = biological target: T1, DNA topoisomerase 1 (Homo sapiens) (UniProt P11387); assay: Inhibition of recombinant human TOP1 mediated DNA cleavage after 20 mins by gel electrophoresis relative to camptothecin; parameters: concentration or dose not given beside the values
T1 sequence (whole entry): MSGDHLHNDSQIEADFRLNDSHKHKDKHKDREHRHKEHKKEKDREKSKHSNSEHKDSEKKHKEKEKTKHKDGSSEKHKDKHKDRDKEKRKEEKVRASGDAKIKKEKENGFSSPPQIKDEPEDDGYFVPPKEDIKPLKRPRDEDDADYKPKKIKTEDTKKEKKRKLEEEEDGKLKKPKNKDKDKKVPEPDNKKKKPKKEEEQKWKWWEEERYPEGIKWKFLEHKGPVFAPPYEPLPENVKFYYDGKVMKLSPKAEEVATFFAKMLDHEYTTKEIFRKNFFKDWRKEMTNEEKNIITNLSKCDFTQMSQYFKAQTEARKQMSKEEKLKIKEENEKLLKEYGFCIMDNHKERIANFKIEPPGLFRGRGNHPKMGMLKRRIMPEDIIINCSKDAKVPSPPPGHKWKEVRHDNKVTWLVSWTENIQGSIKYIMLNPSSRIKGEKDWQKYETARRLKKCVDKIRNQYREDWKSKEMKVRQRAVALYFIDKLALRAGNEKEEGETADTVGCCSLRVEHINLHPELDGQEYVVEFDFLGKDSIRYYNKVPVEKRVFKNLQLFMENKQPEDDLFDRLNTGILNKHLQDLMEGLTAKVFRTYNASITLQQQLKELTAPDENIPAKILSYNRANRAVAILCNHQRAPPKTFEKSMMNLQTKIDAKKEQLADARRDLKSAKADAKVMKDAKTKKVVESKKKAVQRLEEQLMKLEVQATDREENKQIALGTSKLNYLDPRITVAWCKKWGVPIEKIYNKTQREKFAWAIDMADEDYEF
Method in brief: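 117-bp oligonucleotide containing Top1 cleavage sites, 3'-end labeled with [α-32P]-dGTP by Klenow fill-in. About 2 nM substrate incubated with recombinant Top1 and various compound concentrations for 20 min at 25 °C in 10 mM Tris-HCl pH 7.5, 50 mM KCl, 5 mM MgCl2, 0.1 mM EDTA, 15 μg/mL BSA. Stopped with 0.5% SDS, run on 20% denaturing PAGE, phosphorimaged.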

[2] = tested on: MCF7; assay: Antiproliferative activity against human MCF7 cells by SRB assay; assay type: functional
Method in brief: (§1)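 NCI 60-cell-line human tumor panel. Compounds first screened at one dose of 10^-5 M. Selected compounds then tested at five concentrations from 10^-8 to 10^-4 M. GI50 is the concentration giving 50% growth inhibition. GI50 values outside the tested range are assigned 10^-8 M or 10^-4 M.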

[3] = tested on: UACC-62; assay: Antiproliferative activity against human UACC62 cells by SRB assay; assay type: functional; method in brief: as §1
[4] = tested on: DU-145; assay: Antiproliferative activity against human DU145 cells by SRB assay; assay type: functional; method in brief: as §1
[5] = tested on: SF-539; assay: Antiproliferative activity against human SF539 cells by SRB assay; assay type: functional; method in brief: as §1
[6] = tested on: HOP-62; assay: Antiproliferative activity against human HOP62 cells by SRB assay; assay type: functional; method in brief: as §1
[7] = tested on: SN12C; assay: Antiproliferative activity against human SN12C cells by SRB assay; assay type: functional; method in brief: as §1
[8] = tested on: OVCAR-3; assay: Antiproliferative activity against human OVCAR3 cells by SRB assay; assay type: functional; method in brief: as §1
[9] = tested on: HCT-116; assay: Antiproliferative activity against human HCT116 cells by SRB assay; assay type: functional; method in brief: as §1

SMILES	inhibition [1]	GI50 [2]	GI50 [3]	GI50 [4]	GI50 [5]	GI50 [6]	GI50 [7]	GI50 [8]	GI50 [9]
COc1cc2c3c(n(CCCn4ccnc4)c(=O)c2cc1OC)-c1cc2c(cc1C3=O)OCO2 [INDIMITECAN]	> 95%	0.01 µM							
O=C1c2ccccc2-c2c1c1ccccc1c(=O)n2C[C@@H](O)[C@H](O)[C@H](O)CO	50%	4.57 µM	7.41 µM	16.6 µM	7.59 µM	8.71 µM	20 µM	> 100 µM	
O=C1c2ccccc2-c2c1c1ccccc1c(=O)n2CC(O)CO (racemic)	50%	3.55 µM	7.58 µM	2.88 µM	5.89 µM	7.76 µM	2.95 µM	18.6 µM	4.36 µM
C[C@@H](CO)n1c2c(c3ccccc3c1=O)C(=O)c1ccccc1-2	50%								
COc1cc2c3c(n(CCCNCCO)c(=O)c2cc1OC)-c1cc2c(cc1C3=O)OCO2 [LMP-744]	> 95%	< 0.01 µM			0.04 µM			0.5 µM	
O=C1c2ccccc2-c2c1c1ccccc1c(=O)n2C[C@H](O)[C@H](O)[C@H](O)[C@H](O)CO		1.78 µM	2.95 µM	3.31 µM	5.75 µM	3.23 µM	3.39 µM	13.8 µM	4.17 µM
C[C@H](O)Cn1c2c(c3ccccc3c1=O)C(=O)c1ccccc1-2	75%								
CC(O)Cn1c2c(c3ccccc3c1=O)C(=O)c1ccccc1-2 (racemic)	20%	3.8 µM	6.16 µM	4.36 µM	6.76 µM	3.46 µM	3.98 µM	16.2 µM	5.75 µM
O=C1c2ccccc2-c2c1c1ccccc1c(=O)n2C[C@H](O)[C@@H](O)[C@H](O)CO	50%	1.74 µM	2.88 µM		7.94 µM	3.23 µM	2.24 µM	24 µM	3.39 µM
O=C1c2ccccc2-c2c1c1ccccc1c(=O)n2C[C@H](O)[C@@H](O)[C@@H](O)[C@H](O)CO	20%								
O=C1c2ccccc2-c2c1c1ccccc1c(=O)n2C[C@@H](O)CO	50%	3.04 µM	4.36 µM	2.34 µM	5.72 µM	3.79 µM	3.77 µM	16.1 µM	4.47 µM
COc1cc2c3c(n(C)c(=O)c2cc1OC)-c1cc2c(cc1C3=O)OCO2		1.58 µM	4.2 µM	37 µM		1.3 µM	68 µM		35 µM
O=C1c2ccccc2-c2c1c1ccccc1c(=O)n2C[C@@H](O)[C@@H](O)[C@H](O)[C@H](O)CO	20%								
COc1cc2c3c(n(CCCN4CCOCC4)c(=O)c2cc1OC)-c1cc2c(cc1C3=O)OCO2 [INDOTECAN]	> 95%	0.37 µM							
O=C1c2ccccc2-c2c1c1ccc([N+](=O)[O-])cc1c(=O)n2C[C@H](O)[C@@H](O)[C@H](O)[C@H](O)CO	> 95%	0.88 µM	2.98 µM	4.76 µM	2.61 µM	7.35 µM	17.7 µM	4.26 µM	5.08 µM
C[C@H](CO)n1c2c(c3ccccc3c1=O)C(=O)c1ccccc1-2	20%								
O=C1c2ccccc2-c2c1c1ccccc1c(=O)n2C[C@H](O)CO	75%	4.9 µM	5.37 µM	5.75 µM	7.41 µM	5.01 µM	6.92 µM	14.5 µM	
CC[C@@]1(O)C(=O)OCc2c1cc1n(c2=O)Cc2cc3ccccc3nc2-1 [CAMPTOTHECIN]		0.01 µM							
O=C(CO)Cn1c2c(c3ccccc3c1=O)C(=O)c1ccccc1-2	20%	32.3 µM	58.9 µM	17.8 µM	20 µM	40.7 µM	81.3 µM	5.23 µM	30.9 µM
NCC(O)Cn1c2c(c3ccccc3c1=O)C(=O)c1ccccc1-2 (racemic)	50%	0.198 µM	0.318 µM	0.13 µM	0.344 µM	0.276 µM	0.206 µM	1.32 µM	0.263 µM
O=C1c2ccccc2-c2c1c1ccc([N+](=O)[O-])cc1c(=O)n2C[C@H](O)CO	> 95%	0.016 µM	0.098 µM	0.04 µM	0.157 µM	0.089 µM	0.241 µM	0.309 µM	0.025 µM
CC(CO)n1c2c(c3ccccc3c1=O)C(=O)c1ccccc1-2 (racemic)	20%	34.4 µM	11.7 µM	23.7 µM	14.4 µM	17.6 µM	37.1 µM	25.7 µM	15.9 µM
O=C1c2ccccc2-c2c1c1ccccc1c(=O)n2C[C@H](O)[C@H](O)[C@H](O)CO	0%	1.38 µM	3.23 µM	1.32 µM	2.14 µM	2.95 µM	2.4 µM	13.5 µM	3.39 µM
C[C@@H](O)Cn1c2c(c3ccccc3c1=O)C(=O)c1ccccc1-2	75%	3.23 µM	10.2 µM	8.32 µM	6.31 µM	3.39 µM	9.33 µM	21.4 µM	5.52 µM
O=C1c2ccccc2-c2c1c1ccccc1c(=O)n2C[C@@H](O)[C@@H](O)[C@H](O)CO	75%	1.9 µM	6.31 µM	3.98 µM	11.2 µM	6.46 µM	5.01 µM	13.2 µM	3.39 µM
COc1cc2c3c(n(C[C@H](O)CO)c(=O)c2cc1OC)-c1ccccc1C3=O	75%	0.097 µM	0.144 µM	0.419 µM	0.214 µM	0.336 µM	0.501 µM	0.287 µM	0.23 µM
O=C1c2ccccc2-c2c1c1ccccc1c(=O)n2C[C@H](O)[C@@H](O)[C@H](O)[C@H](O)CO	50%								
